Measurements reported in ChEMBL document CHEMBL2401716, “Design and stereoselective synthesis of novel isosteviol-fused pyrazolines and pyrazoles as potential anticancer agents” (Eur J Med Chem, 2013).

Experiments:
Format in all cases: functional, cell-based
Raji = assay: Antiproliferative activity against human Raji cells after 48 hrs by MTT assay
How it was run: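 Human B-lymphoma Raji line kept in RPMI-1640 with 10% FBS and 100 U/mL penicillin at 37 °C, 5% CO2, humidified. Cells were plated in 96 wells and treated with compounds for 48 h. MTT (0.5 mg/mL) was added for 4 h, then formazan was taken up in DMSO after supernatant removal and read at 570 nm. Cisplatin served as positive control.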

HeLa = assay: Antiproliferative activity against human HeLa cells after 48 hrs by MTT assay
How it was run: (§1)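 Cells seeded in 96-well plates and exposed to compounds for 48 h at 37 °C, 5% CO2. MTT (0.5 mg/mL) then added for 4 h. Supernatant removed, formazan dissolved in DMSO, and OD read at 570 nm. Cisplatin served as positive control.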

SGC-7901 = assay: Antiproliferative activity against human SGC7901 cells after 48 hrs by MTT assay; settings: SGC-7901, 48 h; how it was run: as §1
A549 = assay: Antiproliferative activity against human A549 cells after 48 hrs by MTT assay; settings: A549, 48 h; how it was run: as §1

| SMILES | IC50 (Raji) [µM] | IC50 (HeLa) [µM] | IC50 (SGC-7901) [µM] | IC50 (A549) [µM] |
| --- | --- | --- | --- | --- |
| CCOC(=O)[C@]1(C)CCC[C@@]2(C)[C@@H]3CC[C@@]4(C)C[C@]3(CC[C@@H]21)[C@@H]1CN(c2cccc(C)c2)N=C14 | > 50 | > 50 | > 50 | > 50 |
| CCOC(=O)[C@]1(C)CCC[C@@]2(C)[C@@H]3CC[C@@]4(C)C[C@]3(CC[C@@H]21)[C@@H]1CN(c2ccc(OC)cc2)N=C14 | 12.2 | 31.2 | 34 | 17.8 |
| CCOC(=O)[C@]1(C)CCC[C@@]2(C)[C@@H]3CC[C@@]4(C)C[C@]3(CC[C@@H]21)[C@@H]1CN(c2cccc([N+](=O)[O-])c2)N=C14 | > 50 | > 50 | > 50 | > 50 |
| CCOC(=O)[C@]1(C)CCC[C@@]2(C)[C@@H]3CC[C@@]4(C)C[C@]3(CC[C@@H]21)[C@@H]1CN(c2cc(Cl)ccc2Cl)N=C14 | 25.6 | > 50 | > 50 | > 50 |
| CCOC(=O)[C@]1(C)CCC[C@@]2(C)[C@@H]3CC[C@@]4(C)C[C@]3(CC[C@@H]21)[C@@H]1CN(c2ccc(Cl)c(Cl)c2)N=C14 | > 50 | > 50 | > 50 | > 50 |
| CCOC(=O)[C@]1(C)CCC[C@@]2(C)[C@@H]3CC[C@@]4(C)C[C@]3(CC[C@@H]21)[C@@H]1CN(c2cc(Cl)cc(Cl)c2)N=C14 | > 50 | 24.6 | > 50 | > 50 |
| CCOC(=O)[C@]1(C)CCC[C@@]2(C)[C@@H]3CC[C@@]4(C)C[C@]3(CC[C@@H]21)[C@@H]1CN(c2cccc(C)c2C)N=C14 | 8.82 | > 50 | 31.9 | > 50 |
| CCOC(=O)[C@]1(C)CCC[C@@]2(C)[C@@H]3CC[C@@]4(C)C[C@]3(CC[C@@H]21)[C@@H]1CN(c2ccc(C)cc2C)N=C14 | 11.2 | > 50 | 28.5 | > 50 |
| CCOC(=O)[C@]1(C)CCC[C@@]2(C)[C@@H]3CC[C@@]4(C)C[C@]3(CC[C@@H]21)c1cnn(-c2cccc(Cl)c2)c14 | 9.54 | > 50 | 26.3 | 28.2 |
| CCOC(=O)[C@]1(C)CCC[C@@]2(C)[C@@H]3CC[C@@]4(C)C[C@]3(CC[C@@H]21)c1cnn(-c2ccccc2Br)c14 | 11.3 | 41.1 | 30.3 | 17.4 |
| CCOC(=O)[C@]1(C)CCC[C@@]2(C)[C@@H]3CC[C@@]4(C)C[C@]3(CC[C@@H]21)c1cnn(-c2ccc([N+](=O)[O-])cc2)c14 | 10.2 | > 50 | > 50 | > 50 |
| CCOC(=O)[C@]1(C)CCC[C@@]2(C)[C@@H]3CC[C@@]4(C)C[C@]3(CC[C@@H]21)c1cnn(-c2ccc(F)cc2F)c14 | 9.96 | > 50 | 28.4 | 20.1 |
| CCOC(=O)[C@]1(C)CCC[C@@]2(C)[C@@H]3CC[C@@]4(C)C[C@]3(CC[C@@H]21)c1cnn(-c2cc(C)ccc2C)c14 | 7.94 | 34.3 | 33 | 17.1 |
| CCOC(=O)[C@]1(C)CCC[C@@]2(C)[C@@H]3CC[C@@]4(C)C[C@]3(CC[C@@H]21)c1cnn(-c2cc(C)cc(C)c2)c14 | 12.5 | > 50 | > 50 | > 50 |
| CCOC(=O)[C@]1(C)CCC[C@@]2(C)[C@@H]3CC[C@@]4(C)C[C@]3(CC[C@@H]21)[C@@H]1CN(c2ccccc2)N=C14 | 14 | > 50 | > 50 | 28.3 |
| CCOC(=O)[C@]1(C)CCC[C@@]2(C)[C@@H]3CC[C@@]4(C)C[C@]3(CC[C@@H]21)[C@@H]1CN(c2cccc(F)c2)N=C14 | 29.1 | > 50 | > 50 | > 50 |
| CCOC(=O)[C@]1(C)CCC[C@@]2(C)[C@@H]3CC[C@@]4(C)C[C@]3(CC[C@@H]21)[C@@H]1CN(c2ccccc2Cl)N=C14 | > 50 | > 50 | > 50 | > 50 |
| CCOC(=O)[C@]1(C)CCC[C@@]2(C)[C@@H]3CC[C@@]4(C)C[C@]3(CC[C@@H]21)[C@@H]1CN(c2ccc(Cl)cc2)N=C14 | > 50 | > 50 | > 50 | > 50 |
| CCOC(=O)[C@]1(C)CCC[C@@]2(C)[C@@H]3CC[C@@]4(C)C[C@]3(CC[C@@H]21)[C@@H]1CN(c2ccc([N+](=O)[O-])cc2)N=C14 | > 50 | > 50 | > 50 | > 50 |

The next lines start with the values.

| IC50 (Raji) [µM] | IC50 (HeLa) [µM] | IC50 (SGC-7901) [µM] | IC50 (A549) [µM] | SMILES |
| --- | --- | --- | --- | --- |
| > 50 | > 50 | > 50 | > 50 | CCOC(=O)[C@]1(C)CCC[C@@]2(C)[C@@H]3CC[C@@]4(C)C[C@]3(CC[C@@H]21)[C@@H]1CN(c2ccc(Br)cc2)N=C14 |
| 19.9 | > 50 | > 50 | > 50 | CCOC(=O)[C@]1(C)CCC[C@@]2(C)[C@@H]3CC[C@@]4(C)C[C@]3(CC[C@@H]21)[C@@H]1CN(c2ccccc2C)N=C14 |
| 13.5 | > 50 | > 50 | > 50 | CCOC(=O)[C@]1(C)CCC[C@@]2(C)[C@@H]3CC[C@@]4(C)C[C@]3(CC[C@@H]21)[C@@H]1CN(c2ccc(F)cc2F)N=C14 |
| 27.4 | > 50 | > 50 | 20.2 | CCOC(=O)[C@]1(C)CCC[C@@]2(C)[C@@H]3CC[C@@]4(C)C[C@]3(CC[C@@H]21)[C@@H]1CN(c2cc(F)ccc2F)N=C14 |
| 22.1 | > 50 | > 50 | > 50 | CCOC(=O)[C@]1(C)CCC[C@@]2(C)[C@@H]3CC[C@@]4(C)C[C@]3(CC[C@@H]21)[C@@H]1CN(c2cccc(Cl)c2Cl)N=C14 |
| 22.9 | > 50 | > 50 | > 50 | CCOC(=O)[C@]1(C)CCC[C@@]2(C)[C@@H]3CC[C@@]4(C)C[C@]3(CC[C@@H]21)[C@@H]1CN(c2ccc(Cl)cc2Cl)N=C14 |
| > 50 | > 50 | > 50 | 11.6 | CCOC(=O)[C@]1(C)CCC[C@@]2(C)[C@@H]3CC[C@@]4(C)C[C@]3(CC[C@@H]21)[C@@H]1CN(c2c(Cl)cccc2Cl)N=C14 |
| 12.6 | 30.3 | 22.5 | > 50 | CCOC(=O)[C@]1(C)CCC[C@@]2(C)[C@@H]3CC[C@@]4(C)C[C@]3(CC[C@@H]21)[C@@H]1CN(c2cc(C)ccc2C)N=C14 |
| 8.36 | > 50 | 32.5 | > 50 | CCOC(=O)[C@]1(C)CCC[C@@]2(C)[C@@H]3CC[C@@]4(C)C[C@]3(CC[C@@H]21)[C@@H]1CN(c2ccc(C)c(C)c2)N=C14 |
| > 50 | > 50 | > 50 | > 50 | CCOC(=O)[C@]1(C)CCC[C@@]2(C)[C@@H]3CC[C@@]4(C)C[C@]3(CC[C@@H]21)[C@@H]1CN(c2cc(C)cc(C)c2)N=C14 |
| 11.4 | 42.5 | 17.6 | 25.4 | CCOC(=O)[C@]1(C)CCC[C@@]2(C)[C@@H]3CC[C@@]4(C)C[C@]3(CC[C@@H]21)c1cnn(-c2ccccc2)c14 |
| 10.1 | 34.6 | 25.4 | 21.5 | CCOC(=O)[C@]1(C)CCC[C@@]2(C)[C@@H]3CC[C@@]4(C)C[C@]3(CC[C@@H]21)c1cnn(-c2ccccc2Cl)c14 |
| 13.8 | > 50 | 8.44 | 35.3 | CCOC(=O)[C@]1(C)CCC[C@@]2(C)[C@@H]3CC[C@@]4(C)C[C@]3(CC[C@@H]21)c1cnn(-c2ccc(Cl)cc2)c14 |
| 8.61 | > 50 | 34.9 | 18.8 | CCOC(=O)[C@]1(C)CCC[C@@]2(C)[C@@H]3CC[C@@]4(C)C[C@]3(CC[C@@H]21)c1cnn(-c2ccc(C)cc2)c14 |
| 14.3 | > 50 | 15.6 | 42.3 | CCOC(=O)[C@]1(C)CCC[C@@]2(C)[C@@H]3CC[C@@]4(C)C[C@]3(CC[C@@H]21)c1cnn(-c2ccccc2[N+](=O)[O-])c14 |
| 11.7 | > 50 | > 50 | > 50 | CCOC(=O)[C@]1(C)CCC[C@@]2(C)[C@@H]3CC[C@@]4(C)C[C@]3(CC[C@@H]21)c1cnn(-c2cc(Cl)ccc2Cl)c14 |
| 17.1 | > 50 | > 50 | > 50 | CCOC(=O)[C@]1(C)CCC[C@@]2(C)[C@@H]3CC[C@@]4(C)C[C@]3(CC[C@@H]21)c1cnn(-c2ccc(Cl)c(Cl)c2)c14 |
| 15.8 | > 50 | > 50 | > 50 | CCOC(=O)[C@]1(C)CCC[C@@]2(C)[C@@H]3CC[C@@]4(C)C[C@]3(CC[C@@H]21)c1cnn(-c2cc(Cl)cc(Cl)c2)c14 |
| 17.2 | > 50 | 34.7 | 32.6 | CCOC(=O)[C@]1(C)CCC[C@@]2(C)[C@@H]3CC[C@@]4(C)C[C@]3(CC[C@@H]21)[C@@H]1CN(c2ccccc2F)N=C14 |
| 25.1 | > 50 | > 50 | > 50 | CCOC(=O)[C@]1(C)CCC[C@@]2(C)[C@@H]3CC[C@@]4(C)C[C@]3(CC[C@@H]21)[C@@H]1CN(c2cccc(Br)c2)N=C14 |
